For orientation: IC50 means the concentration that inhibits the measured activity by half. Read a high IC50 as weaker potency in that assay. In general, clearance refers to the volume of plasma or blood freed of the substance per unit of time. High values mean a high capacity for elimination, low ones a low capacity for elimination. As a reminder, the MRT last is a mean duration of stay, worked out from the concentration-time curve. Usually bioavailability stands for the share of a dose that reaches the circulation, judged against a reference dose that is usually intravenous. A low value points to little systemic uptake.

Activity calls are given as the source filed them. The calls are words filed in the database; no cut-off is given here.

These results are taken from ChEMBL document CHEMBL4190394, “Discovery of Novel Pazopanib-Based HDAC and VEGFR Dual Inhibitors Targeting Cancer Epigenetics and Angiogenesis Simultaneously” (J Med Chem, 2018).

In series [1] the target is Mast/stem cell growth factor receptor Kit (Homo sapiens, UniProt P10721). The series can be described thus: Inhibition of C-kit (unknown origin) after 40 mins by kinase-Glo assay. In short, it runs like this:
(§1)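 Kinase-Glo luminescent assay run by a contract lab. Compound, kinase, substrate and ATP diluted in kinase buffer and incubated 40 min at room temperature. IC50 obtained by nonlinear regression of normalized dose–response.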

For series [2], the target named is Histone deacetylase. It counts as protein assay, Homo sapiens.
Series [3] has as its system Thoracic aorta. Put plainly: Antiangiogenic activity in Sprague-Dawley rat thoracic aorta ring assessed as reduction in micro-vessel growth at 5 uM treated every day for 6 days by matrigel-based inverted microscopic analysis relative to control. It counts as functional, tissue-based. In short, it runs like this: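 Aortas taken from 4–6-week-old Sprague–Dawley rats, cut into 1-mm rings and embedded in Matrigel. Rings held 30 min at 37 °C, 5% CO2, then treated daily for 6 days with compound or 0.5% DMSO vehicle. Microvessel outgrowth photographed on day 7 at ×200. Three independent experiments.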

Series [4] addresses Histone deacetylase 2 (Homo sapiens, UniProt Q92769).
Series [5] deals with MDA-MB-231. Put plainly: Antiproliferative activity against human MDA-MB-231 cells after 72 hrs by MTT assay. The class given is functional, cell-based. Particulars: MDA-MB-231, 72 h. (In general: Formazan colour is commonly taken as a measure of viable cells.)
In series [6] the target is Platelet-derived growth factor receptor beta (Homo sapiens, UniProt P09619). Put plainly: Inhibition of PDGFRbeta (unknown origin) after 40 mins by kinase-Glo assay. Put shortly: as §1
Sequence of Platelet-derived growth factor receptor beta (P09619 whole entry): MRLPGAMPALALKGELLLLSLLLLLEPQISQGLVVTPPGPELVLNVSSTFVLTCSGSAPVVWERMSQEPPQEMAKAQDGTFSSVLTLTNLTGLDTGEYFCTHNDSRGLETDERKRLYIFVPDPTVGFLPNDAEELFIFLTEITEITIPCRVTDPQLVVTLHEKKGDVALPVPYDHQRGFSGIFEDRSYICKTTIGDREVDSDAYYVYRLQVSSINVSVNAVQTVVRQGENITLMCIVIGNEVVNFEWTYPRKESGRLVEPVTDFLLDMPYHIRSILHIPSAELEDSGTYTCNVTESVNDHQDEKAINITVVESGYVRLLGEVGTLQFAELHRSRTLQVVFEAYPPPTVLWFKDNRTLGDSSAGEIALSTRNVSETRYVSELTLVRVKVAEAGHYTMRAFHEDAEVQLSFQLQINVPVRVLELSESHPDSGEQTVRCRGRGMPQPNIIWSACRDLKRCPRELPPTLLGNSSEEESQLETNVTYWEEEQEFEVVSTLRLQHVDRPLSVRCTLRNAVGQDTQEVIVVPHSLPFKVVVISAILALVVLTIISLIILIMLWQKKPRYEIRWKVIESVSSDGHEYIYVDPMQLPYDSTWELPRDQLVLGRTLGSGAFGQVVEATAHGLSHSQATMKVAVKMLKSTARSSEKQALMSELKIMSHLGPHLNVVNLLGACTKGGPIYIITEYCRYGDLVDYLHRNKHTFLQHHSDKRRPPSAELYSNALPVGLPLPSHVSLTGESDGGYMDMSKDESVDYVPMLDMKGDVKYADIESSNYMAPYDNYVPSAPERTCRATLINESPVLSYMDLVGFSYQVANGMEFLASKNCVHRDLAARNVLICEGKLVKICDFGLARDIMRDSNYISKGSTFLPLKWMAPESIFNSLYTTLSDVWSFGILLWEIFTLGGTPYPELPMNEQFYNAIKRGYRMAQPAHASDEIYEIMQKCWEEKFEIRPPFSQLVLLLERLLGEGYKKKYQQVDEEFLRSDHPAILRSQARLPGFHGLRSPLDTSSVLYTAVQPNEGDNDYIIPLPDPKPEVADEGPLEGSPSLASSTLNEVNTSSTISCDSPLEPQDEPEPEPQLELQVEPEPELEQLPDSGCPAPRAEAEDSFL
In general terms: In Kinase-Glo more light means more ATP remaining.

Series [7] concerns the target Histone deacetylase 1/2/3 (Homo sapiens) (UniProt Q13547+O15379+Q92769). The conditions noted are these: HeLa, at 1 µM.
The subject of series [8] is K562. Put plainly: Antiproliferative activity against human K562 cells after 72 hrs by MTT assay. It counts as functional, cell-based. The conditions noted are these: K562, 72 h.
The nature of series [9]: Clearance in Sprague-Dawley rat at 2 mg/kg, iv by LC-MS/MS analysis. It counts as ADME, organism-based. The conditions noted are these: in vivo. Put shortly:
(§2)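 Sprague–Dawley rats (N = 6) dosed with the hydrochloride salt, 2 mg/kg IV or 10 mg/kg PO. Jugular vein blood drawn at set time points and kept on ice. Plasma separated by centrifugation, stored at -80 °C, and quantified by LC-MS/MS.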

Series [10] is described as follows: MRT (0 to t) in Sprague-Dawley rat at 2 mg/kg, iv by LC-MS/MS analysis. The class given is ADME, organism-based. The conditions noted are these: in vivo. In short, it runs like this:
as §2

The nature of series [11]: Oral bioavailability in Sprague-Dawley rat at 10 mg/kg by LC-MS/MS analysis. It counts as ADME, organism-based. Particulars: in vivo. Put shortly: as §2
Series [12] deals with HT-1080. Put plainly: Antiproliferative activity against human HT1080 cells after 72 hrs by MTT assay. It counts as functional, cell-based. The conditions noted are these: HT-1080, 72 h.
Series [13] addresses Vascular endothelial growth factor receptor 3 (Homo sapiens, UniProt P35916). Put plainly: Inhibition of VEGFR-3 (unknown origin) after 40 mins by kinase-Glo assay.
Series [14] deals with PC-3. The series can be described thus: Antiproliferative activity against human PC3 cells after 72 hrs by MTT assay. It counts as functional, cell-based. Particulars: PC-3, 72 h.

Sequence of Mast/stem cell growth factor receptor Kit (P10721 whole entry): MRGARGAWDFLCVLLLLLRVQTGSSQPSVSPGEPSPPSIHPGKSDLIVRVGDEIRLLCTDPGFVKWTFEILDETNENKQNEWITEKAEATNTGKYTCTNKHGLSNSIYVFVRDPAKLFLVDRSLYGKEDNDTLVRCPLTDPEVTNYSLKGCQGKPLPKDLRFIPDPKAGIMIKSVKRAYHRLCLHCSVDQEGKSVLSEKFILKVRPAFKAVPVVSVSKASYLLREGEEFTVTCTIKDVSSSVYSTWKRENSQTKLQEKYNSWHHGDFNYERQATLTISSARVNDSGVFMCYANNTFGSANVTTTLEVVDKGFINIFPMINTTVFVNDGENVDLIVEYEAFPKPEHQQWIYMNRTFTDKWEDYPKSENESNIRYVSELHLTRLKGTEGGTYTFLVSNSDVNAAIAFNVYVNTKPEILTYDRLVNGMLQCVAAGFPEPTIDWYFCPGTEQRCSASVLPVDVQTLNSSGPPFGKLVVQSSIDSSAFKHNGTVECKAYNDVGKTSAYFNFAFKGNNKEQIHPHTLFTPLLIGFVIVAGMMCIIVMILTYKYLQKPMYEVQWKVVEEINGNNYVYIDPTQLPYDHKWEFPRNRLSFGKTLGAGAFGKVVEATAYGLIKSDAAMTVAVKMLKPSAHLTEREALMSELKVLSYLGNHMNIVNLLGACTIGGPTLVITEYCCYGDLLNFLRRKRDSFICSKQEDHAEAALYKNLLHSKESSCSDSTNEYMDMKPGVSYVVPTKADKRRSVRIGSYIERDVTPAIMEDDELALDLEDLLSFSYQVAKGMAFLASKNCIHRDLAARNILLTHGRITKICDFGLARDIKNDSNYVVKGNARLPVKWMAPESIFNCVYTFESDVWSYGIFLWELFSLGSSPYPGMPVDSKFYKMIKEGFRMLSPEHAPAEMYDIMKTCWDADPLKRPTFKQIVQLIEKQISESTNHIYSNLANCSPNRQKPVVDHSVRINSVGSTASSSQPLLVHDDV
Sequence of Histone deacetylase 2 (Q92769 whole entry): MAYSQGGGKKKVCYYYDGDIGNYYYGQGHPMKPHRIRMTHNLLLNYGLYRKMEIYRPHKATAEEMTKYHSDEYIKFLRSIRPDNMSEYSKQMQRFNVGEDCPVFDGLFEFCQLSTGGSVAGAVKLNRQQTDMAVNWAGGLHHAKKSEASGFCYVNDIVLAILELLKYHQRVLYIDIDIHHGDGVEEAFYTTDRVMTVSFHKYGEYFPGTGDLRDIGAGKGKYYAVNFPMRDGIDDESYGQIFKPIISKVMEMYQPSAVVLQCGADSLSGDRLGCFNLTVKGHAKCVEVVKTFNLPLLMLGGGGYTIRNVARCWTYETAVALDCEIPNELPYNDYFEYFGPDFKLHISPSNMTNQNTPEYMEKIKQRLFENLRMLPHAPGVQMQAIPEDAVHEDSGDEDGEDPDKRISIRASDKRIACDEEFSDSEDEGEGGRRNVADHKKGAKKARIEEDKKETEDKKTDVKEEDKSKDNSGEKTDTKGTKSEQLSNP
Sequence of Vascular endothelial growth factor receptor 3 (P35916 whole entry): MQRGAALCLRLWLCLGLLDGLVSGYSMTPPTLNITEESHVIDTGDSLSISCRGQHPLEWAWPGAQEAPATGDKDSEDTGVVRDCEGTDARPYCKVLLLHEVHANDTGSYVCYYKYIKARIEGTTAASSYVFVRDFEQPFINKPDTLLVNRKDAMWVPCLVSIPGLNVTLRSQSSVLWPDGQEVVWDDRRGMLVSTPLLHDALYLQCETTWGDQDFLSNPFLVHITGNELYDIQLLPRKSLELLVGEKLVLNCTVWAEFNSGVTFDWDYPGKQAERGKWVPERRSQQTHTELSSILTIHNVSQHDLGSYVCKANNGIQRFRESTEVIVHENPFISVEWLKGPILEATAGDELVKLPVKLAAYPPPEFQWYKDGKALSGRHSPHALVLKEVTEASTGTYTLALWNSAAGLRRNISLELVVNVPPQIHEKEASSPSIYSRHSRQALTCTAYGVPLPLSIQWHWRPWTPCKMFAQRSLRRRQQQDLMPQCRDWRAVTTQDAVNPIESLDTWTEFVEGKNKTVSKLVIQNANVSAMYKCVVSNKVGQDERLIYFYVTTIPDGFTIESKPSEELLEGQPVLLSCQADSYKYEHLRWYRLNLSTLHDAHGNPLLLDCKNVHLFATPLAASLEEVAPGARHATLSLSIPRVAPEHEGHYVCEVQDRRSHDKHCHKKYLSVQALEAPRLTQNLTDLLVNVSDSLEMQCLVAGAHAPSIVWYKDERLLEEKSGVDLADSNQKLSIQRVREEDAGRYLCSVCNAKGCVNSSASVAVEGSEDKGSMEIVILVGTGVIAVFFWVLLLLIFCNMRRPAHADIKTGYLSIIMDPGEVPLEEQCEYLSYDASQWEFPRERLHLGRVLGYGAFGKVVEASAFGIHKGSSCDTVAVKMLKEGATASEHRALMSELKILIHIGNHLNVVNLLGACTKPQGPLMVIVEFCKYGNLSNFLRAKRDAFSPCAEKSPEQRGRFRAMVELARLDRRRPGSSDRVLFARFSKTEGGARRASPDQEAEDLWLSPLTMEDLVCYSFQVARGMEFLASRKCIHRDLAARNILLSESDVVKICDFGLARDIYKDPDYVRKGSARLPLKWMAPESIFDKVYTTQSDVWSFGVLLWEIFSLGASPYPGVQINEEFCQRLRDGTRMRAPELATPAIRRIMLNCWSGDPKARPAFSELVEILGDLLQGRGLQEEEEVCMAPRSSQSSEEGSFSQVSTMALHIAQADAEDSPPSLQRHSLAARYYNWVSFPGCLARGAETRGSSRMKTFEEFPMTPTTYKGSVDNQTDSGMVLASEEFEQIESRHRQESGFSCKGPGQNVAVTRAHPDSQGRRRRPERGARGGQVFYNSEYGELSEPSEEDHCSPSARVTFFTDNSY

`Cc1c2ccc(N(C)c3ccnc(Nc4ccc(C(=O)Nc5ccccc5N)cc4)n3)cc2nn1C`: the IC50 was 125 nM in series [1]; 4600 nM in series [2]; 910 nM in series [4]; 3740 nM in series [5]; 88 nM in [6]; 1820 nM in series [8]. For the same compound, the concentration for half-maximal inhibition (IC50) in [12] is > 5000 nM; in series [13] it was 46 nM; in [14], 2380 nM. For the same compound, the result in series [3] was Active. Besides, the inhibition result in series [7] is “Active”. This compound also showed a clearance in [9] of 14.6 mL/min/kg. The compound also yielded a mean residence time MRT last in [10] of 1.13 h. The bioavailability in series [11] was determined as 72%.
